Experiments:
[1] = molecular target: Non-receptor tyrosine-protein kinase TYK2 (Homo sapiens) (UniProt P29597); assay: Inhibition of human N-terminal GST-tagged TYK2 catalytic domain (871 to 1187 residues) expressed in baculovirus expression system at 1 uM using FAM-labeled peptide as substrate after 10 mins by mobility shift assay relative to control
Procedure, shortened: (§1)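 Caliper mobility-shift kinase assay. Kinase in kinase base buffer was preincubated with compound for 10 min at room temperature. FAM-labelled peptide and ATP at Km were then added, and the reaction ran at 28 °C until quenched with buffer. Screening concentration was 1 µM. Percent inhibition = (max − conversion)/(max − min) × 100, with DMSO as max and a low control as min.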

[2] = molecular target: Proto-oncogene tyrosine-protein kinase Src (Homo sapiens) (UniProt P12931); assay: Inhibition of N-terminal GST-tagged full length human SRC cytoplasmic domain (1 to 536 residues) expressed in baculovirus expression system at 1 uM using FAM-labeled peptide as substrate after 10 mins by mobility shift assay relative to control; procedure, shortened: as §1
[3] = molecular target: Fibroblast growth factor receptor 2 (Homo sapiens) (UniProt P21802); assay: Inhibition of N-terminal GST-tagged human FGFR2 cytoplasmic domain (399 to 821 residues) expressed in baculovirus expression system at 1 uM using FAM-labeled peptide as substrate after 10 mins by mobility shift assay relative to control; procedure, shortened: as §1
[4] = molecular target: Vascular endothelial growth factor receptor 2 (Homo sapiens) (UniProt P35968); assay: Inhibition of N-terminal GST-tagged human KDR cytoplasmic domain (790 to 1356 residues) expressed in baculovirus expression system at […] using FAM-labeled peptide as substrate after 10 mins by mobility shift assay relative to control; procedure, shortened: as §1
[5] = molecular target: Tyrosine-protein kinase JAK1 (Homo sapiens) (UniProt P23458); assay: Inhibition of human N-terminal GST-tagged JAK1 catalytic domain (850 to 1154 residues) expressed in baculovirus expression system at 1 uM using FAM-labeled peptide as substrate after 10 mins by mobility shift assay relative to control; procedure, shortened: as §1
[6] = molecular target: T1, Mitogen-activated protein kinase kinase kinase kinase 2 (Homo sapiens) (UniProt Q12851); assay: Inhibition of human N-terminal GST-tagged full length MAP4K2 (1 to 820 residues) expressed in baculovirus expression system at 1 uM using FAM-labeled peptide as substrate after 10 mins by mobility shift assay relative to control; procedure, shortened: as §1
T1 sequence (whole entry): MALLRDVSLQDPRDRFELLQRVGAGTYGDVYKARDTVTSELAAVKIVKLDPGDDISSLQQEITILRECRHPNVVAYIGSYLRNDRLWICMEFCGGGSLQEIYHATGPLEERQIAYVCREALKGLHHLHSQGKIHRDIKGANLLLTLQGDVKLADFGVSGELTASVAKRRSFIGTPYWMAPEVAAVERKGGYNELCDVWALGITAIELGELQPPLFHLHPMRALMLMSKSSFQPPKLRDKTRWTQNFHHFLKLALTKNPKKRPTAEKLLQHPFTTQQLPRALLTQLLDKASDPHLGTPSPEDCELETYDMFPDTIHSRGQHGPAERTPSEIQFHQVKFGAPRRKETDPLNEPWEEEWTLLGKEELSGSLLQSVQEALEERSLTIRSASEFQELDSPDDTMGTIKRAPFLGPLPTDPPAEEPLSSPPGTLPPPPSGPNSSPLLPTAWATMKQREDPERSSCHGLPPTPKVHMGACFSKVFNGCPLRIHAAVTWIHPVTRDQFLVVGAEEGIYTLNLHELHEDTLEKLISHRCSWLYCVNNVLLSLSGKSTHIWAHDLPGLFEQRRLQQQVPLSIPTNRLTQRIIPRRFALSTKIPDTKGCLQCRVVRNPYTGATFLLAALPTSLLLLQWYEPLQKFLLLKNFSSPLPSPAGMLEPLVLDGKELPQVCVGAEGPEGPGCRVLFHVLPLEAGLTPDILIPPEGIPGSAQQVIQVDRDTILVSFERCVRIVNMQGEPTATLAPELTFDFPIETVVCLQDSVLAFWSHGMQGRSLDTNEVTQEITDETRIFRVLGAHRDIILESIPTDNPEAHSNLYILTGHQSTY

[7] = molecular target: T2, Inhibitor of nuclear factor kappa-B kinase subunit beta (Homo sapiens) (UniProt O14920); assay: Inhibition of human N-terminal His-tagged truncated IKKB (1 to 662 residues) expressed in baculovirus expression system at 1 uM using FAM-labeled peptide as substrate after 10 mins by mobility shift assay relative to control; procedure, shortened: as §1
T2 sequence (whole entry): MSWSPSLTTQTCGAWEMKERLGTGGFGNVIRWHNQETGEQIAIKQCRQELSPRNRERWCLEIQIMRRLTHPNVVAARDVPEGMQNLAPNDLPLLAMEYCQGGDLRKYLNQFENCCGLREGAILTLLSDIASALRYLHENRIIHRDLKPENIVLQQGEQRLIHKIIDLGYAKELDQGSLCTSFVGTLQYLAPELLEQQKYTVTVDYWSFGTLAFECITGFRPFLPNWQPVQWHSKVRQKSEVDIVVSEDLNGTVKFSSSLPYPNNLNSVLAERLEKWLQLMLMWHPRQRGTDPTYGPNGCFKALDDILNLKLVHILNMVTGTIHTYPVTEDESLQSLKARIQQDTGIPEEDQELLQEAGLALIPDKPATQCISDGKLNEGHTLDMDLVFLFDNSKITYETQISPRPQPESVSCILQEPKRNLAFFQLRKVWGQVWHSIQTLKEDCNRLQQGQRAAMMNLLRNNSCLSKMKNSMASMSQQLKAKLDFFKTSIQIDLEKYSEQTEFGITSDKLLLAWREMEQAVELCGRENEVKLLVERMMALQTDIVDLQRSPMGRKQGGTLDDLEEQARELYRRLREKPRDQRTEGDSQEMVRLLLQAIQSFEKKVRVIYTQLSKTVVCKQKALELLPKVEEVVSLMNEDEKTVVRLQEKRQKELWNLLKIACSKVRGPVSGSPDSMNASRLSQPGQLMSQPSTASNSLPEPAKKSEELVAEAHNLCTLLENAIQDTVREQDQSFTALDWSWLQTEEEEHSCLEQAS

[8] = molecular target: Vascular endothelial growth factor receptor 3 (Homo sapiens) (UniProt P35916); assay: Inhibition of recombinant human GST-tagged FLT4 cytoplasmic domain (800 to 1297 residues) expressed in baculovirus expression system at 1 uM using FAM-labeled peptide as substrate after 10 mins by mobility shift assay relative to control; procedure, shortened: as §1
[9] = molecular target: Serine/threonine-protein kinase B-raf (Homo sapiens) (UniProt P15056); assay: Inhibition of recombinant human GST-tagged full length BRAF expressed in baculovirus expression system at 1 uM using FAM-labeled peptide as substrate after 10 mins by mobility shift assay relative to control; procedure, shortened: as §1
[10] = molecular target: Mast/stem cell growth factor receptor Kit (Homo sapiens) (UniProt P10721); assay: Inhibition of recombinant human N-terminal GST-tagged c-KIT (544 to end residues) expressed in baculovirus infected Sf21 cells at 1 uM using FAM-labeled peptide as substrate after 10 mins by mobility shift assay relative to control; procedure, shortened: as §1
[11] = molecular target: Receptor tyrosine-protein kinase erbB-2 (Homo sapiens) (UniProt P04626); assay: Inhibition of N-terminal His-tagged human HER2 cytoplasmic domain (676 to 1255 residues) expressed in baculovirus expression system at 1 uM using FAM-labeled peptide as substrate after 10 mins by mobility shift assay relative to control; procedure, shortened: as §1
Chain of Receptor tyrosine-protein kinase erbB-2 (Homo sapiens) (P04626 whole entry, the tested form may be a part): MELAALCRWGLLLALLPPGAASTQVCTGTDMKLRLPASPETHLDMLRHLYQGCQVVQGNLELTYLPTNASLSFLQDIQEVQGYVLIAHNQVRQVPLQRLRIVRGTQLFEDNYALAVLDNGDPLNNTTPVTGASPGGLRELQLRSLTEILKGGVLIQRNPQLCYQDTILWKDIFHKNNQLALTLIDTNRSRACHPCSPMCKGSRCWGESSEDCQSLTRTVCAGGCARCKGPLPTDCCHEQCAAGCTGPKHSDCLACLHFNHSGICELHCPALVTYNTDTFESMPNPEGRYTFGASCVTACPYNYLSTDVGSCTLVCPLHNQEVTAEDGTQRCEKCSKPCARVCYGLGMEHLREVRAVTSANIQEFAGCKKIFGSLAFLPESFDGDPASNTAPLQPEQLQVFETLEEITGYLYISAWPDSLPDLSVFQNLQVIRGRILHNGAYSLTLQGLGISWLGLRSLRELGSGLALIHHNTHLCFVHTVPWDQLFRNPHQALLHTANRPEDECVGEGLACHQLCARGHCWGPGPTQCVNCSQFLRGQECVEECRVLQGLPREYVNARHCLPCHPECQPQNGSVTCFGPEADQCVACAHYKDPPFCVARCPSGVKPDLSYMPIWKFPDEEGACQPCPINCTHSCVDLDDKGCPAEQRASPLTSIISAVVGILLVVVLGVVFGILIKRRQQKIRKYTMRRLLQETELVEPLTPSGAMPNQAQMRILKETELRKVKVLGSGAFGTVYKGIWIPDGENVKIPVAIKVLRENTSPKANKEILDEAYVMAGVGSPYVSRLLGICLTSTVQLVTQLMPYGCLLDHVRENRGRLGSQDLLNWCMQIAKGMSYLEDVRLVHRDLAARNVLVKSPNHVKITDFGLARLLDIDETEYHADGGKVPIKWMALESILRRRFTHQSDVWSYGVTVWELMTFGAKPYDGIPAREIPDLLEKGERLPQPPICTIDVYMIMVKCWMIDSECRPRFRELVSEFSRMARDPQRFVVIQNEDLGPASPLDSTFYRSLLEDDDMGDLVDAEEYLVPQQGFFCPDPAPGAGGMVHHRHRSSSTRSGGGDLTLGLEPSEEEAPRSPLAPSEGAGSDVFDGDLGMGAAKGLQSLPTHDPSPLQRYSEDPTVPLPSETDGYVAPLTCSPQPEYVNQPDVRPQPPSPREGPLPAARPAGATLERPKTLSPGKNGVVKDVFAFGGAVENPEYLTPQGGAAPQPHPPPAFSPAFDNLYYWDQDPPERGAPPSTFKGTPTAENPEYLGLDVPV

Chain of Vascular endothelial growth factor receptor 3 (Homo sapiens) (P35916 whole entry, the tested form may be a part): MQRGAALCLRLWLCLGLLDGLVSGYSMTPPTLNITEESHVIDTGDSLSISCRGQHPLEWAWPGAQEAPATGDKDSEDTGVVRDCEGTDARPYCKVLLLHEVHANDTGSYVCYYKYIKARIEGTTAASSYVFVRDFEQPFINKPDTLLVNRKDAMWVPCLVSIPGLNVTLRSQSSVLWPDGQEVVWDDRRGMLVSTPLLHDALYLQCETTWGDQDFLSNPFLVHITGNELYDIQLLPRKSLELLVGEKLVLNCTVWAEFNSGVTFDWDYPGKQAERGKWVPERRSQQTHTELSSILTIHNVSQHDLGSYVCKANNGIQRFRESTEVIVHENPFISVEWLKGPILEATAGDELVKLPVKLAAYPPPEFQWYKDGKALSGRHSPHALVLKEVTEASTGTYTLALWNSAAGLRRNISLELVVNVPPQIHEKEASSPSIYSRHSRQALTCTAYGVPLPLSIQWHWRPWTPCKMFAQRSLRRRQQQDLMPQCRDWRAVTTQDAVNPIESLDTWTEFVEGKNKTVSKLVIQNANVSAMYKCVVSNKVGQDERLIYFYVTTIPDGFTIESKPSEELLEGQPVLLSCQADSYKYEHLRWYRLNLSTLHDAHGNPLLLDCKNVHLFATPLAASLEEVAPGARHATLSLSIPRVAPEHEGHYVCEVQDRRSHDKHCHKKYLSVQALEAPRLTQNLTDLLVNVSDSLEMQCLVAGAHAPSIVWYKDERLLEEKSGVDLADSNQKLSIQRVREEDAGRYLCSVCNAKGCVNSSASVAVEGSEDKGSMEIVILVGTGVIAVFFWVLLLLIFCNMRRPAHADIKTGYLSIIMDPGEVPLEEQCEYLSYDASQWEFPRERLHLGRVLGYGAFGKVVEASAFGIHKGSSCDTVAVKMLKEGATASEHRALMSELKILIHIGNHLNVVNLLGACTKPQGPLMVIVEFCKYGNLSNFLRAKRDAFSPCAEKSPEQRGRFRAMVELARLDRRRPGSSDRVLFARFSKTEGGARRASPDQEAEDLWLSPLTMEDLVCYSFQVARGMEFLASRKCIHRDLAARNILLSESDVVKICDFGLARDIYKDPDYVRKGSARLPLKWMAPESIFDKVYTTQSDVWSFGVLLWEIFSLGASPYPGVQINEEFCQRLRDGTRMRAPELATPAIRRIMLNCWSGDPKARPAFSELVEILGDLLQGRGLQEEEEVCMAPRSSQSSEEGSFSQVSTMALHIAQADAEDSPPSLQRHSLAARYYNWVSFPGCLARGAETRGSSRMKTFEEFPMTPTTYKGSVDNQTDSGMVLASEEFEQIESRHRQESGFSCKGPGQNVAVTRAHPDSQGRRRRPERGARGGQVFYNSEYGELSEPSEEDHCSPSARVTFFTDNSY
Chain of Proto-oncogene tyrosine-protein kinase Src (Homo sapiens) (P12931 2-536 limits assumed): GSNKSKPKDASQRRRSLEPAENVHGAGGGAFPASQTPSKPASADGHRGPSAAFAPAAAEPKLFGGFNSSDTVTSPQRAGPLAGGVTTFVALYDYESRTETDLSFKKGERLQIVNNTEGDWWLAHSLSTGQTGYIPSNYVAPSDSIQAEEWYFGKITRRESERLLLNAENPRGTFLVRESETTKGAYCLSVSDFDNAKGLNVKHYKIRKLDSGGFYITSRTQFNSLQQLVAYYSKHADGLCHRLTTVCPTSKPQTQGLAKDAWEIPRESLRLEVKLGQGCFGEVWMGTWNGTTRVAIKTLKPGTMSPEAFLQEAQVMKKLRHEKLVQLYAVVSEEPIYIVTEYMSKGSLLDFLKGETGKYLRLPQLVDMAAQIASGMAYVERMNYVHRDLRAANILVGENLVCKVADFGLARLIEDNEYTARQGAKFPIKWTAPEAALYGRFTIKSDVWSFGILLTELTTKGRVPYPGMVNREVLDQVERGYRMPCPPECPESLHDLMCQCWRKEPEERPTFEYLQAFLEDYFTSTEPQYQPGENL
Chain of Serine/threonine-protein kinase B-raf (Homo sapiens) (P15056 whole entry): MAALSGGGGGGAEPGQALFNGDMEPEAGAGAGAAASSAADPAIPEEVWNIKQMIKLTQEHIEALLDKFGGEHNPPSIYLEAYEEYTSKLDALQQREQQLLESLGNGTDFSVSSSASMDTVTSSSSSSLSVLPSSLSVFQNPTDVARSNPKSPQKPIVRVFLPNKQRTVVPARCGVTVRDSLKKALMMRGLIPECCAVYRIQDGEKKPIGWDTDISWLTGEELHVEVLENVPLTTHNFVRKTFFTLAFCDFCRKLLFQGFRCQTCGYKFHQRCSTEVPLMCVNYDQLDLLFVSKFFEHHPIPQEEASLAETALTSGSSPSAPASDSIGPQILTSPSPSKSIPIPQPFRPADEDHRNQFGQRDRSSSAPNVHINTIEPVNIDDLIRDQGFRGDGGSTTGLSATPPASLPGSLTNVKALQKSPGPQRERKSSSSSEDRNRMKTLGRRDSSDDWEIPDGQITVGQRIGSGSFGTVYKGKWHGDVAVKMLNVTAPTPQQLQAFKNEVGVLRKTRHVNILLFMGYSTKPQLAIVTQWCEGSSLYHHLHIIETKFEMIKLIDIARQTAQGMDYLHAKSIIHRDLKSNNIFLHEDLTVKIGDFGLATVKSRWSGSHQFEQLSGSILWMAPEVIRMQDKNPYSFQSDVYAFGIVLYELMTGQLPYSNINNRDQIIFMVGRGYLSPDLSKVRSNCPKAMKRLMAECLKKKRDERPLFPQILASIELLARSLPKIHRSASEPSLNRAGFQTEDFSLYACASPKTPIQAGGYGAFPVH
Chain of Non-receptor tyrosine-protein kinase TYK2 (Homo sapiens) (P29597 whole entry, the tested form may be a part): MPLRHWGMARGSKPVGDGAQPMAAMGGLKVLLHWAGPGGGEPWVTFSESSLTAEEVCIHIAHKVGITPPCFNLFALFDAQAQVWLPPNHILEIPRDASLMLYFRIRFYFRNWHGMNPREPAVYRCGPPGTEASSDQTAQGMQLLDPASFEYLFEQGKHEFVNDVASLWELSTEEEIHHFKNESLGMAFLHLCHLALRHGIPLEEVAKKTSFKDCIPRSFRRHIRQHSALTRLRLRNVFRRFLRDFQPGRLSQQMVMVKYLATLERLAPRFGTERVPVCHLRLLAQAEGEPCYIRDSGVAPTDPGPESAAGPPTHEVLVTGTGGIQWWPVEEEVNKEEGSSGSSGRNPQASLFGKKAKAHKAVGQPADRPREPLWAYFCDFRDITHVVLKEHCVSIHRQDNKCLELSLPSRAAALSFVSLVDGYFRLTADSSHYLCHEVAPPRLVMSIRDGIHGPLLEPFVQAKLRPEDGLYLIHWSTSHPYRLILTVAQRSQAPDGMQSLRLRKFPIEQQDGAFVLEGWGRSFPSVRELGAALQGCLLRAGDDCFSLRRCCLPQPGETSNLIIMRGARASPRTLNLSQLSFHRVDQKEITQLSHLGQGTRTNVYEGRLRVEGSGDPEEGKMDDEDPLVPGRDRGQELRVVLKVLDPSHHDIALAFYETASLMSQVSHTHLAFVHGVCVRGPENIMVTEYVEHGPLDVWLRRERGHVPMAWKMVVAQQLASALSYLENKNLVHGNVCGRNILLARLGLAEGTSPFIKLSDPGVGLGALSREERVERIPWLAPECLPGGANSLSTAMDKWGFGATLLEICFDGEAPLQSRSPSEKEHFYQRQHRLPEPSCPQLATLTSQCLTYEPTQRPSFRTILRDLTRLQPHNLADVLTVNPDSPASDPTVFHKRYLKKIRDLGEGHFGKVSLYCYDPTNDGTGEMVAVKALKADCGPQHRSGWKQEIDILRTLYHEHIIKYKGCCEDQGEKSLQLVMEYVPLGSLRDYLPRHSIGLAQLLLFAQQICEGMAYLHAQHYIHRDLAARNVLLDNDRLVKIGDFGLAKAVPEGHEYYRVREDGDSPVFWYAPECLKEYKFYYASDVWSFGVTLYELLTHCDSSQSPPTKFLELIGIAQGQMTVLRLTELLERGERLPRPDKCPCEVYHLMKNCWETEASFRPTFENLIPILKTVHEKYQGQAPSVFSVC

Compound	inhibition [1] [%]	inhibition [2] [%]	inhibition [3] [%]	inhibition [4] [%]	inhibition [5] [%]	inhibition [6] [%]	inhibition [7] [%]	inhibition [8] [%]	inhibition [9] [%]	inhibition [10] [%]	inhibition [11] [%]
CCOC(=O)c1ccc(Nc2cc(NC(=O)CCCC(=O)O)ncn2)cc1	-1.4	11.4	7.2	-1.4	-3.1	5.5	1.2	28.2	12.7	5.9	4.9
O=C(O)CCCC(=O)Nc1cc(Nc2cccc(Cl)c2)ncn1	-0.6	83.7	16.5	8.5	-1	9.2	1.1	29.4	79.3	13.3	57.3
O=C(O)CCCC(=O)Nc1cc(N2CCOCC2)ncn1	2.5	11.7	5.9	14.4	-2.4	3.3	-3.2	9.5	16.7	-4.4	-1.5
COc1cccc(Nc2cc(NC(=O)CCCC(=O)O)ncn2)c1	-4.4	16.6	21.4	10.5	-0.7	10.5	13.3	29.4	11.3	13.3	-1.9
COc1cccc(Nc2cc(Nc3cc(OC)ccc3OC)ncn2)c1	0	33.2	9.8	7.3	-1.4	5.4	-2.1	47.3	47.5	0.4	-4.2
COc1ccc(Nc2cc(NC(=O)c3ccccc3)ncn2)cc1	-7.9	27.7	8.3	12.4	-0.8	-3.2	3.5	21.6	16.6	26	55.8
